Data as given in ChEMBL document CHEMBL3132745, “Synthesis and Antimicrobial Activities of His(2-aryl)-Arg and Trp-His(2-aryl) Classes of Dipeptidomimetics” (Medchemcomm, 2014).
In brackets after ≈: the same amount, converted by molar mass. Activity calls are given as the source filed them. How the calls were made is not given here. Residues, ends and D or L forms follow the SMILES beside them. *: point of attachment. Boc = CC(C)(C)OC(=O)*; NHBn = c1ccc(CN*)cc1

Assays:
[1] = system: KB; assay: Cytotoxicity against human KB cells assessed as cell viability after 48 hrs by neutral red uptake assay; format: cell-based
Method in brief: (§1)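 Neutral red uptake assay on human cancer lines (SK-MEL, KB, BT-549, SK-OV-3) and noncancerous mammalian cells (VERO, LLC-PK1). Highest tested concentration was 10 µg/mL.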

[2] = system: Nakaseomyces glabratus; assay: Antifungal activity against Candida glabrata assessed as growth inhibition; format: functional, organism-based
[3] = system: Escherichia coli; assay: Antibacterial activity against Escherichia coli ATCC 35218 assessed as growth inhibition after 16-20 hrs by CLSI method; format: functional, organism-based
[4] = system: Cryptococcus neoformans; assay: Antifungal activity against Cryptococcus neoformans ATCC 90113 assessed as growth inhibition after 70-74 hrs by CLSI method; format: functional, organism-based
[5] = system: Pichia kudriavzevii; assay: Antifungal activity against Candida krusei assessed as growth inhibition; format: functional, organism-based
[6] = system: LLC-PK1; assay: Cytotoxicity against pig LLC-PK1 cells assessed as cell viability after 48 hrs by neutral red uptake assay; format: cell-based, Sus scrofa; details: llc-pk1, 48 h; method in brief: as §1
[7] = system: SK-MEL; assay: Cytotoxicity against human SK-MEL cells assessed as cell viability after 48 hrs by neutral red uptake assay; format: cell-based; method in brief: as §1
[8] = system: Candida albicans; assay: Antifungal activity against Candida albicans assessed as growth inhibition; format: functional, organism-based
[9] = system: SK-OV-3; assay: Cytotoxicity against human SKOV3 cells assessed as cell viability after 48 hrs by neutral red uptake assay; format: cell-based; details: sk-ov-3, 48 h; method in brief: as §1
[10] = system: Aspergillus fumigatus; assay: Antifungal activity against Aspergillus fumigatus assessed as growth inhibition; format: functional, organism-based
[11] = system: Vero; assay: Cytotoxicity against african green monkey Vero cells assessed as cell viability after 48 hrs by neutral red uptake assay; format: cell-based; details: chlorocebus sabaeus; method in brief: as §1
[12] = system: BT-549; assay: Cytotoxicity against human BT549 cells assessed as cell viability after 48 hrs by neutral red uptake assay; format: cell-based; details: bt-549, 48 h; method in brief: as §1
[13] = Cryptococcus neoformans, ATCC 90113
[14] = Cryptococcus neoformans, ATCC 90113, read-out: IC50

SMILES	Activity [1]	growth inhibition (GI) [2]	growth inhibition (GI) [3]	IC50 [4]	MFC [4]	MIC [4]	growth inhibition (GI) [5]	Activity [6]	Activity [7]	growth inhibition (GI) [8]	Activity [9]	growth inhibition (GI) [10]	Activity [11]	Activity [12]	MFC [4, 13]	MIC [4, 13]	IC50 [4, 14]
COC(=O)[C@H](CCCNC(=N)N)NC(=O)[C@H](Cc1c[nH]cn1)NC(=O)OC(C)(C)C (Boc-His-Arg-OMe)	> 10 µg/mL	inactive	inactive	Not Active	inactive	inactive	inactive	> 10 µg/mL	> 10 µg/mL	inactive	> 10 µg/mL	inactive	> 10 µg/mL	> 10 µg/mL			
CC(C)(C)OC(=O)N[C@@H](Cc1c[nH]cn1)C(=O)N[C@@H](CCCNC(=N)N)C(=O)NCc1ccccc1 (Boc-His-Arg-NHBn)	> 10 µg/mL	inactive	inactive	Not Active	inactive	inactive	inactive	> 10 µg/mL	> 10 µg/mL	inactive	> 10 µg/mL	inactive	> 10 µg/mL	> 10 µg/mL			
COC(=O)[C@H](CCCNC(=N)N)NC(=O)[C@@H](N)Cc1c[nH]cn1 (H-His-Arg-OMe)	> 10 µg/mL	inactive	inactive	Not Active	inactive	inactive	inactive	> 10 µg/mL	> 10 µg/mL	inactive	> 10 µg/mL	inactive	> 10 µg/mL	> 10 µg/mL			
C[C@@H]1[C@H](O)[C@@H](C)/C=C/C=C/C=C/C=C/C=C/C=C/C=C/[C@H](O[C@@H]2O[C@H](C)[C@@H](O)[C@H](N)[C@@H]2O)C[C@@H]2O[C@](O)(C[C@@H](O)C[C@@H](O)[C@H](O)CC[C@@H](O)C[C@@H](O)CC(=O)O[C@H]1C)C[C@H](O)[C@H]2C(=O)O [AMPHOTERICIN B]															1.25 µg/mL (≈ 1.35 µM)	1.25 µg/mL (≈ 1.35 µM)	0.69 µg/mL (≈ 0.747 µM)
COC(=O)[C@H](Cc1c[nH]c(-c2ccc(C)cc2)n1)NC(=O)[C@@H](N)Cc1c[nH]c2ccccc12	> 10 µg/mL	inactive	inactive		inactive	inactive	inactive	> 10 µg/mL	> 10 µg/mL	inactive	> 10 µg/mL	inactive	> 10 µg/mL	> 10 µg/mL			11.9 µg/mL (≈ 26.7 µM)
COc1ccc(-c2nc(C[C@H](N)C(=O)N[C@@H](CCCNC(=N)N)C(=O)NCc3ccccc3)c[nH]2)cc1	> 10 µg/mL	inactive	inactive	Not Active	inactive	inactive	inactive	> 10 µg/mL	> 10 µg/mL	inactive	> 10 µg/mL	inactive	> 10 µg/mL	> 10 µg/mL			
CC(C)(C)OC(=O)N[C@@H](Cc1c[nH]c2ccccc12)C(=O)N[C@@H](Cc1c[nH]c(-c2cccc3ccccc23)n1)C(=O)NCc1ccccc1	> 10 µg/mL	inactive	inactive	Not Active	inactive	inactive	inactive	> 10 µg/mL	> 10 µg/mL	inactive	> 10 µg/mL	inactive	> 10 µg/mL	> 10 µg/mL			
COC(=O)[C@H](CCCNC(=N)N)NC(=O)[C@H](Cc1c[nH]c(-c2ccc(C(C)(C)C)cc2)n1)NC(=O)OC(C)(C)C	> 10 µg/mL	inactive	inactive	Not Active	inactive	inactive	inactive	> 10 µg/mL	> 10 µg/mL	inactive	> 10 µg/mL	inactive	> 10 µg/mL	> 10 µg/mL			
COC(=O)[C@H](CCCNC(=N)N)NC(=O)[C@H](Cc1c[nH]c(-c2ccc(OC)cc2)n1)NC(=O)OC(C)(C)C	> 10 µg/mL	inactive	inactive	Not Active	inactive	inactive	inactive	> 10 µg/mL	> 10 µg/mL	inactive	> 10 µg/mL	inactive	> 10 µg/mL	> 10 µg/mL			
COC(=O)[C@H](Cc1c[nH]c(-c2ccc(C(C)(C)C)cc2)n1)NC(=O)[C@@H](N)Cc1c[nH]c2ccccc12	> 10 µg/mL	inactive	inactive		inactive	inactive	inactive	> 10 µg/mL	> 10 µg/mL	inactive	> 10 µg/mL	inactive	> 10 µg/mL	> 10 µg/mL			18.8 µg/mL (≈ 38.6 µM)
COC(=O)[C@H](Cc1c[nH]c(-c2ccccc2)n1)NC(=O)[C@H](Cc1c[nH]c2ccccc12)NC(=O)OC(C)(C)C	> 10 µg/mL	inactive	inactive	Not Active	inactive	inactive	inactive	> 10 µg/mL	> 10 µg/mL	inactive	> 10 µg/mL	inactive	> 10 µg/mL	> 10 µg/mL			
N[C@@H](Cc1c[nH]c2ccccc12)C(=O)N[C@@H](Cc1c[nH]c(-c2cccc3ccccc23)n1)C(=O)NCc1ccccc1	> 10 µg/mL	inactive	inactive	Not Active	inactive	inactive	inactive	> 10 µg/mL	> 10 µg/mL	inactive	> 10 µg/mL	inactive	> 10 µg/mL	> 10 µg/mL			
COc1ccc(-c2nc(C[C@H](NC(=O)[C@@H](N)Cc3c[nH]c4ccccc34)C(=O)NCc3ccccc3)c[nH]2)cc1	> 10 µg/mL	inactive	inactive		inactive		inactive	> 10 µg/mL	> 10 µg/mL	inactive	> 10 µg/mL	inactive	> 10 µg/mL	> 10 µg/mL		10 µg/mL (≈ 18.6 µM)	10.8 µg/mL (≈ 20.2 µM)
COC(=O)[C@H](Cc1c[nH]cn1)NC(=O)[C@H](Cc1c[nH]c2ccccc12)NC(=O)OC(C)(C)C (Boc-Trp-His-OMe)	> 10 µg/mL	inactive	inactive	Not Active	inactive	inactive	inactive	> 10 µg/mL	> 10 µg/mL	inactive	> 10 µg/mL	inactive	> 10 µg/mL	> 10 µg/mL			
COC(=O)[C@H](Cc1c[nH]c(-c2ccc(OC)cc2)n1)NC(=O)[C@@H](N)Cc1c[nH]c2ccccc12	> 10 µg/mL	inactive	inactive	Not Active	inactive	inactive	inactive	> 10 µg/mL	> 10 µg/mL	inactive	> 10 µg/mL	inactive	> 10 µg/mL	> 10 µg/mL			
